Assay results published in ChEMBL document CHEMBL1148441, “Simple, short peptide derivatives of a sulfonylindolecarboxamide (L-737,126) active in vitro against HIV-1 wild type and variants carrying non-nucleoside reverse transcriptase inhibitor resistance mutations” (J Med Chem, 2004).

How the values were obtained:
[1] = test system: Human immunodeficiency virus 1; assay: In vitro reduction of p24 by 90% in Efavirenz resistant HIV-1 (K103R, V179D, P225H) infected C8166 cells.; type: functional; settings: Human immunodeficiency virus 1, C8166
How it was run: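 C8166 cells (1×10^4/well) with compound dilutions infected with K103R–V179D–P225H HIV-1 (IIIB passaged in C8166 under efavirenz up to 2 μM), 37 °C; p24 antigen measured by immunoenzymatic kit alongside WT IIIB. EC90 = concentration cutting p24 by 90%; mean of three experiments.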

[2] = In vitro concentration required to reduce the amount of p24 by 90% in WTIIIB infected C8166 cells; type: functional; settings: Homo sapiens
How it was run: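 C8166 cells (1×10^4 per well) in RPMI 1640 with 10% FCS, exposed to serial compound dilutions (DMSO stock 200 mM, diluted in medium), then infected with HIV-1 IIIB from H9/IIIB supernatants, inoculum sized for complete cytopathicity at day 4; incubation at 37 °C; p24 measured by immunoenzymatic kit; EC90 = concentration cutting p24 by 90%; means of three experiments.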

[3] = test system: Human immunodeficiency virus 1; assay: Inhibition of Efavirenz resistant HIV-1 (Y181C) induced cytopathicity in MT-4 cells.; type: functional, organism-based; settings: Human immunodeficiency virus 1, MT4
How it was run: (§1)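 MT-4 cells (1×10^4/well) with test compound dilutions (from 200 mM DMSO stock) infected with mutant HIV-1 at a CCID50 dose causing complete cytopathicity by day 4, 37 °C; viability by MTT. Y181C from clinical isolate passaged under nevirapine; K103N–Y181C from IIIB passaged under BI-RG 587. EC50 = 50% protection; mean of three experiments.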

[4] = test system: Human immunodeficiency virus 1; assay: Inhibition of HIV-1 (IIIB) induced cytopathicity in MT-4 cells.; type: functional, organism-based; settings: Human immunodeficiency virus 1, MT4
How it was run: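 HIV-1 IIIB (from persistently infected H9/IIIB supernatant) added to MT-4 cells (1×10^4/well) with graded compound concentrations, dose set to give full cytopathicity by day 4, 37 °C. Cell viability read by MTT; EC50 = concentration giving 50% protection. Mean of three experiments.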

[5] = test system: Human immunodeficiency virus 1; assay: Inhibition of Efavirenz resistant HIV-1 (K103N-Y181C) induced cytopathicity in MT-4 cells.; type: functional, organism-based; settings: Human immunodeficiency virus 1, MT4; how it was run: as §1
MT4 = assay: In vitro cytotoxicity against mock infected MT-4 cells.; type: functional; settings: Homo sapiens
How it was run: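 Mock-infected MT-4 cells (1×10^4 per well) in RPMI 1640 with 10% FCS, 37 °C, 5% CO2, exposed to serial compound dilutions (DMSO stock 200 mM, diluted in medium), run in parallel with antiviral wells; viability read by MTT; CC50 = concentration reducing viability by 50%; means of three separate experiments, triplicate samples.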

[6] = Selectivity index (Ratio of CC50/EC50).; type: functional
How it was run: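 Ratio of CC50 (MTT viability of mock-infected MT-4 cells) to EC50 (MTT protection of MT-4 cells from cytopathicity of HIV-1 IIIB, inoculum giving complete cytopathicity at day 4, 37 °C); both run in parallel on the same compound dilution series.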

Compound | EC90 [1] [nM] | EC90 [2] [nM] | EC50 [3] [nM] | EC50 [4] [nM] | EC50 [5] [nM] | CC50 (MT4) [nM] | Ratio [6]
Cc1cc(C)cc(S(=O)(=O)c2c(C(=O)NC(C)C(N)=O)[nH]c3ccc(Cl)cc23)c1 (stereo not drawn) | 40 | 4 | 10 | 3 | 700 | 4000 | 1330
CC(NC(=O)c1[nH]c2ccc(Cl)cc2c1S(=O)(=O)c1ccccc1)C(N)=O (stereo not drawn) | 3000 |  | 360 | 10 | 16000 | 64000 | 6400
Cc1cc(C)cc(S(=O)(=O)c2c(C(N)=O)[nH]c3ccc(Cl)cc23)c1 | 80 | 6 | 30 |  | 600 | 15000 | 3750
NNC(=O)c1[nH]c2ccc(Cl)cc2c1S(=O)(=O)c1ccccc1 | 3000 | 20 | 400 |  | ≥ 100000 | > 100000 | > 10000
Cc1ccnc2c1NC(=O)c1cccnc1N2C1CC1 [NEVIRAPINE] | > 30000 | 120 | > 30000 | 400 | > 30000 | > 100000 | > 270
Cc1cc(C)cc(S(=O)(=O)c2c(C(=O)NCC(=O)NN)[nH]c3ccc(Cl)cc23)c1 | 1000 | 30 | 50 | 10 | 2000 | > 100000 | > 10000
Cc1cc(C)cc(S(=O)(=O)c2c(C(=O)NCC(N)=O)[nH]c3ccc(Cl)cc23)c1 | 100 | 10 | 30 | 6 | 800 | 30000 | 5000
NC(=O)c1[nH]c2ccc(Cl)cc2c1S(=O)(=O)c1ccccc1 [L-737126] | 900 | 7 | 20 |  | 8000 | 45000 | 45000
NC(=O)CNC(=O)c1[nH]c2ccc(Cl)cc2c1S(=O)(=O)c1ccccc1 | 2700 |  | 180 | 13 | > 20000 | 65000 | 5000
O=C1Nc2ccc(Cl)cc2[C@@](C#CC2CC2)(C(F)(F)F)O1 [EFAVIRENZ] | 1800 | 8 |  |  |  | 35000 | 
Cc1cc(C)cc(S(=O)(=O)c2c(C(=O)NC(C)C(=O)NN)[nH]c3ccc(Cl)cc23)c1 (stereo not drawn) | 700 | 70 | 140 | 30 | 4700 | 20000 | 666
